According to ChEMBL document CHEMBL1821656, “Design, synthesis, and evaluation of inhibitors of Norwalk virus 3C protease” (Bioorg Med Chem Lett, 2011):
pEC50, pIC50: −log10 of the molar value.

Legend:
[1] = (§1) Inhibition of recombinant Norwalk virus 3C protease using Edans-EPDFHLQGPEDLAK-Dabcyl as substrate preincubated for 30 mins measured for 30 mins by spectrofluorometry
Summary of the method: (§2)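 Enzyme (final 2.5 μM) was held at 30 °C in pH 8.0 sodium phosphate (50 mM) containing 120 mM NaCl and 6 mM DTT. The fluorescence increase was monitored 30 min at 360/460 nm excitation/emission.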

[2] = system: Norwalk virus; experiment: Inhibition of recombinant Norwalk virus 3C protease using Edans-EPDFHLQGPEDLAK-Dabcyl as substrate at [compound]/[substrate] ratio of 25 preincubated for 30 mins measured for 30 mins by spectrofluorometry; parameters: concentration or dose not given beside the values
[3] = Cytotoxicity against mouse […] cells after 12 to 24 hrs relative to ribavirin; type: cell-based; settings: read-out: TD50 (the source's name)
[4] = Cytotoxicity against human HG23 cells after 48 hrs; type: cell-based; settings: read-out: TD50
Summary of the method: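 HG23 cells carrying the Norwalk replicon were used 1 day after plating at 80-90% confluence. They were exposed for 48 hr to compound at 0 (DMSO mock) to 320 μM. Viability was measured with a commercial cytotoxicity kit, and the median toxic dose (TD50) was calculated.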

[5] = system: Norwalk virus; experiment: as §1; summary of the method: as §2
[6] = system: Norwalk virus; experiment: Antiviral activity against Norwalk virus in NV replicon-harboring HG23 cells assessed as inhibition of viral replication after 24 hrs by analyzing NV genome level using qRT-PCR; type: functional; settings: HG23, 24 h, read-out: ED50 (the source's name)
Summary of the method: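 HG23 cells (stably harbouring NV replicon), 1 day old and 80–90% confluent, treated with compound at 0 (DMSO mock) to 320 μM. NV genome levels quantified by qRT-PCR after 24 h of treatment.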

| inhibition [2] | Structure (SMILES) | pIC50 [1] | other results |
| --- | --- | --- | --- |
|  | CC[C@@H](C)[C@H](NC(=O)CNC(=O)OCc1ccccc1)C(=O)N[C@H](C=O)CC1CCNC1=O (stereo partly specified) | 5.12 |  |
|  | CC(C)C[C@H](NC(=O)N1CCOCC1)C(=O)N[C@H](C=O)CC1CCNC1=O (stereo partly specified) | 5.14 |  |
| < 25% | O=C[C@H](CC1CCNC1=O)NC(=O)[C@H](Cc1ccccc1)NC(=O)N1CCOCC1 (stereo partly specified) |  |  |
| < 25% | CC(C)C[C@H](NC(=O)OCc1ccccc1)C(=O)N[C@@H](CC1CCNC1=O)C(=O)C(=O)NC(C)C (stereo partly specified) |  |  |
| < 25% | CCCC[C@H](NC(=O)CNC(=O)OCc1ccccc1)C(=O)N[C@H](CO)CC1CCNC1=O (stereo partly specified) |  |  |
| < 25% | CC(C)C[C@H](NC(=O)CNC(=O)OCc1ccccc1)C(=O)N[C@H](CO)CC1CCNC1=O (stereo partly specified) |  |  |
|  | CC(C)C[C@H](NC(=O)OCc1ccccc1)C(=O)N[C@H](C=O)CC1CCNC1=O (stereo partly specified) | 5.74 | CC50 [3]: > 320 µM; CC50 at 48 h [4]: > 320 µM; inhibition [5]: Dose-dependent effect |
| < 25% | CC(C)C[C@H](NC(=O)OCc1ccccc1)C(=O)N[C@H](CO)CC1CCNC1=O (stereo partly specified) |  |  |
|  | CC(C)C[C@H](NC(=O)CNC(=O)OCc1ccccc1)C(=O)N[C@H](C=O)CC1CCNC1=O (stereo partly specified) | 5.84 | CC50 [3]: > 320 µM; CC50 at 48 h [4]: > 320 µM; pEC50 [6]: 5.11 |
|  | CCCC[C@H](NC(=O)CNC(=O)OCc1ccccc1)C(=O)N[C@H](C=O)CC1CCNC1=O (stereo partly specified) | 6.06 |  |
